# Experimental data collected from several papers.
# Target: STE20/SPS1-related proline-alanine-rich protein kinase (STK39, Homo sapiens, UniProt Q9UEW8)
Compound,assay,setting,quantity,value
Cc1c(NC(=O)c2cc(C(N)=O)nc3cc(F)ccc23)c(C(F)(F)F)nn1Cc1ccc(C(C)(C)C)cc1,"cell-free assay, competition with immobilised ligand",1 µM,remaining binding,100%
COc1cc2c(N3CCN(C(=O)Nc4ccc(OC(C)C)cc4)CC3)ncnc2cc1OCCCN1CCCCC1,cell-free assay,0.5 µM,remaining signal,93.2%
Cc1cc(-n2nc(Cc3cc(F)cc(C(F)(F)F)c3)nc2C)ccc1C(N)=O,"cell-free assay, competition with immobilised ligand",1 µM,remaining binding,100%
CC(C)(C)c1nc(-c2cccc(NS(=O)(=O)c3c(F)cccc3F)c2F)c(-c2ccnc(N)n2)s1,"enzyme activity, inhibitor, radiometric",1 µM,remaining activity,81%
CC(C)(O)[C@H]1CC[C@H](Nc2ccc3ncc(-c4cccc(C(F)(F)F)c4)n3n2)CC1,"enzyme activity, inhibitor",1 µM,remaining activity,112%
Cc1ccc(C(=O)Nc2ccc(CN3CCN(C)CC3)c(C(F)(F)F)c2)cc1C#Cc1cnc2cccnn12,"enzyme activity, inhibitor",23.5 nM,remaining activity,85%
O=C1Nc2ccc(Cl)cc2C1=Cc1cc(Cl)c(O)c(Cl)c1,cell-free assay,0.5 µM,remaining signal,97%
Cc1sc(C(=O)NC2COC2)cc1-n1cc(NC(=O)Nc2c(F)cccc2Cl)cn1,"enzyme activity, inhibitor",10 µM,remaining activity,64.5%
CS(=O)(=O)N1CCCC(NC(=O)[C@H](CCC2CCCCC2)NC(=O)c2ccc(CNc3ncnc4c3nnn4-c3ccccc3)cc2)C1 (stereo partly drawn),"cell-free assay, competition with immobilised ligand",0.1 µM,remaining binding,100%
O=C1NC(=O)c2cc(Nc3ccc(F)cc3)c(Nc3ccc(F)cc3)cc21,cell-free assay,0.5 µM,remaining signal,89.2%
O=c1nc(-c2ccccn2)sc2ccccc12,"binding, competition with immobilised ligand",1 µM,remaining binding,100%
Cn1cnc(Br)c1C1=CN(c2ncnc3[nH]cnc23)CCS1,"enzyme activity, inhibitor, radiometric",2 µM,inhibition,86.6%
